ChEMBL document CHEMBL2407084, “Novel imino sugar α-glucosidase inhibitors as antiviral compounds” (Bioorg Med Chem, 2013)
Activity calls are given as the source filed them. No cut-off for these calls is given here.

Key:
[1] = Cytotoxicity against MDBK cells after 72 hrs by MTS assay; format: cell-based, Bos taurus; conditions: cattle
Outline: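 MDBK cells (5 10^3/well) were plated for 24 h, then given fresh medium with a range of imino sugar concentrations for 72 h. MTS–phenazine methosulfate (20:1) was added for 1 h and absorbance read at 490 nm. Triplicates. CC50 is the concentration giving A490 at 50% of untreated controls.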

MDBK [2] = test: Inhibition of endoplasmic reticulum alpha-glucosidase 1 in MDBK cells assessed as accumulation of triglucosylated Man5GlcNAc1 after 24 hrs by NP-HPLC analysis; format: cell-based; conditions: Bos taurus
Outline: (§1)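 Uninfected MDBK cells (1 10^6/well) were grown with a range of imino sugar concentrations for 24 h at 37 °C. Free oligosaccharides were extracted, labelled with 2-anthranilic acid, and purified on amide and ConA-Sepharose columns. They were separated by NP-HPLC. Peak areas of tri-glucosylated (glucosidase I) or mono-glucosylated (glucosidase II) Man5GlcNAc1 were expressed relative to Man4GlcNAc1. Mean and SD.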

[3] = test system: Bovine viral diarrhea virus 1; test: Antiviral activity against Bovine viral diarrhea virus infected in MDBK cells assessed as reduction in viral infectivity at 50 uM treated for 24 hrs followed by compound washout followed by serially diluted compound treatment measured after 24 hrs by fluorescence microscopic analysis; format: functional, organism-based
Outline: (§2)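 Supernatant from BVDV-infected MDBK cells (MOI 1, 24 h with compound) was clarified, and fivefold serial dilutions infected naive MDBK cells for 24 h. Cells were fixed in 4% paraformaldehyde, blocked in milk, permeabilised with Triton X-100, and probed with MAb103/105 against NS2/3 then FITC anti-mouse. DAPI counterstain. Foci counted by fluorescence microscopy to give FFU/ml relative to untreated control; three experiments, mean and SD.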

MDBK [4] = test: Inhibition of endoplasmic reticulum alpha-glucosidase 1 in MDBK cells assessed as accumulation of triglucosylated Man5GlcNAc1 after 24 hrs by NP-HPLC analysis relative to Man4GlcNAc1 level; format: cell-based; conditions: Bos taurus; outline: as §1
MDBK [5] = test: Inhibition of endoplasmic reticulum alpha-glucosidase 2 in MDBK cells assessed as accumulation of monoglucosylated Man5GlcNAc1 after 24 hrs by NP-HPLC analysis relative to Man4GlcNAc1 level; format: cell-based; conditions: Bos taurus; outline: as §1
[6] = test system: Bovine viral diarrhea virus 1; test: Antiviral activity against Bovine viral diarrhea virus infected in MDBK cells assessed as reduction in viral RNA level at 50 uM after 24 hrs by RT-PCR analysis; format: functional, organism-based
Outline: (§3)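 MDBK cells (1.75 10^6/well) infected with BVDV at MOI 1, then incubated with imino sugar for 24 h. Medium was clarified by centrifugation and viral RNA purified, then DNase-treated. SYBR green real-time RT-PCR used primers amplifying a 334-bp NS2 segment, 35 cycles. Copies were calibrated against a standard curve of serially diluted BVDV stock.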

[7] = test system: Bovine viral diarrhea virus 1; test: Antiviral activity against Bovine viral diarrhea virus infected in MDBK cells assessed as reduction in viral RNA level at 10 uM after 24 hrs by RT-PCR analysis; format: functional, organism-based; outline: as §3
MDBK [8] = test: Inhibition of endoplasmic reticulum alpha-glucosidase 2 in MDBK cells assessed as accumulation of monoglucosylated Man5GlcNAc1 after 24 hrs by NP-HPLC analysis; format: cell-based; conditions: Bos taurus; outline: as §1
[9] = test system: Bovine viral diarrhea virus 1; test: Antiviral activity against Bovine viral diarrhea virus infected in MDBK cells assessed as reduction in viral infectivity at 10 uM treated for 24 hrs followed by compound washout followed by serially diluted compound treatment measured after 24 hrs by fluorescence microscopic analysis; format: functional, organism-based; outline: as §2
MDBK [10] = test: Inhibition of BVDV endoplasmic reticulum alpha-glucosidase 1 infected in MDBK cells assessed as increase in E2 protein glucosylation at 100 uM after 24 hrs by Western blotting analysis; format: cell-based; conditions: Bovine viral diarrhea virus 1
MDBK [11] = test: Inhibition of BVDV endoplasmic reticulum alpha-glucosidase 2 infected in MDBK cells assessed as increase in E2 protein glucosylation at 100 uM after 24 hrs by Western blotting analysis; format: cell-based; conditions: Bovine viral diarrhea virus 1

Structure (SMILES) | CC50 at 72 h [1] | INH (MDBK [2]) | Activity [3] | fold change (FC) (MDBK [4]) | fold change (FC) (MDBK [5]) | Activity [6] | Activity [7] | Concentration giving inhibition (MDBK [8]) | Activity [9] | inhibition (MDBK [2]) | glucosidase I inhibition (active/not active) (MDBK [10]) | inhibition (MDBK [8]) | activity call (active / not active) (MDBK [11])
OC[C@@H]1[C@@H](O)[C@H](O)[C@@H](O)CN1CCCCc1cn(CC23CC4CC(CC(C4)C2)C3)nn1 | > 250 µM | 100 µM | Active | 1.44 | 5.2 | Active | inactive | 50 µM | – | – | – | – | –
OC[C@@H]1[C@@H](O)[C@H](O)[C@@H](O)CN1CCCCCCCCn1cc(COCC23CC4CC(CC(C4)C2)C3)nn1 | 51.7 µM | 25 µM | – | 2 | 5.4 | – | Active | 10 µM | Active | – | – | – | –
OC[C@@H]1[C@H](O)[C@H](O)[C@@H](O)CN1CCCCn1cc(COCC23CC4CC(CC(C4)C2)C3)nn1 | > 250 µM | – | Active | – | – | – | – | – | Active | inactive | inactive | inactive | inactive
OC[C@@H]1[C@@H](O)[C@H](O)[C@@H](O)CN1CCCCCCCCCCn1cc(COCC23CC4CC(CC(C4)C2)C3)nn1 | 29.2 µM | 10 µM | – | 0.26 | 5.8 | – | Active | 5 µM | Active | – | inactive | – | inactive
OC[C@@H]1[C@@H](O)[C@H](O)[C@@H](O)CN1CCc1cn(CC23CC4CC(CC(C4)C2)C3)nn1 | > 250 µM | 100 µM | Active | 0.82 | 5.1 | Active | inactive | 100 µM | – | – | – | – | –
OC[C@@H]1[C@@H](O)[C@H](O)[C@@H](O)CN1Cc1cn(CC23CC4CC(CC(C4)C2)C3)nn1 | > 250 µM | 100 µM | Active | 0.54 | 3 | – | inactive | 100 µM | – | – | – | – | –
OC[C@@H]1[C@@H](O)[C@H](O)[C@@H](O)CN1CCCCCCn1cc(COCC23CC4CC(CC(C4)C2)C3)nn1 | 205 µM | 100 µM | – | 11.4 | 8.3 | – | – | 10 µM | Active | – | Active | – | Active
OC[C@@H]1[C@@H](O)[C@H](O)[C@@H](O)CN1CCCCn1cc(COCC23CC4CC(CC(C4)C2)C3)nn1 | > 250 µM | 100 µM | – | 1.52 | 6 | – | Active | 100 µM | Active | – | inactive | – | inactive
